Laboratory results published in ChEMBL document CHEMBL1134462, “Toward a rational design of peptide inhibitors of ribonucleotide reductase: structure-function and modeling studies” (J Med Chem, 2001).
Non-standard residues stand in square brackets, D forms with d. Residues, ends and D or L forms follow the SMILES beside them. aThr = C[C@H](O)[C@H](N)C(=O)O

Assays:
[1] = Relative dissociation constant evaluated against mouse Ribonucleotide Reductase (RR)
How it was run: (§1)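 Competition of free ligand with column-bound FTLDADF (Sepharose mixed ~60:40 with underivatized Sepharose) for mouse R1. mR1 (4.4 μM) premixed with ligand (typically 100 μM) in 50 mM Tris pH 8.5, 10 mM DTT, 100 μM dTTP, held 30 min on spin column, then centrifuged. Eluted R1 measured by Bradford assay, duplicates; Kd derived from elution versus no-ligand control, expressed relative to AcFTLDADF standard.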

[2] = Relative binding affinity evaluated against mouse Ribonucleotide Reductase (RR); how it was run: as §1

Relative Kd [1]	Relative Ki [2]	Structure (SMILES)
26		CC(=O)N[C@@H](Cc1ccccc1)C(=O)N[C@H](C(=O)N[C@@H](CC(C)C)C(=O)N[C@@H](CC(=O)O)C(=O)N[C@@H](C)C(=O)N[C@@H](CC(=O)O)C(=O)N[C@@H](Cc1ccccc1O)C(=O)O)[C@H](C)O
> 30		CC(=O)N[C@@H](Cc1ccccc1)C(=O)N[C@H](C(=O)N[C@@H](CC(C)C)C(=O)N[C@@H](CC(=O)O)C(=O)N[C@@H](C)C(=O)N[C@@H](CC(=O)O)C(=O)N[C@@H](Cc1ccc([N+](=O)[O-])cc1)C(=O)O)[C@H](C)O
> 30		CC(=O)N[C@@H](Cc1ccccc1)C(=O)N[C@H](C(=O)N[C@@H](CC(C)C)C(=O)N[C@@H](CC(=O)O)C(=O)N[C@@H](C)C(=O)N[C@@H](CC(=O)O)C(=O)N[C@@H](CCC(N)=O)C(=O)O)[C@H](C)O
	> 40	CC(C)C[C@H](NC(=O)[C@@H](NC(=O)[C@@H](N)Cc1ccccc1)[C@H](C)O)C(=O)N[C@@H](CC(=O)O)C(=O)N[C@@H](C)C(=O)N[C@@H](CC(=O)O)C(=O)N[C@@H](Cc1ccccc1)C(=O)O (H-F[aThr]LDADF-OH)
16		CC(=O)N[C@@H](Cc1ccccc1)C(=O)N[C@H](C(=O)N[C@@H](CC(C)C)C(=O)N[C@@H](CC(=O)O)C(=O)N[C@@H](C)C(=O)N[C@@H](CC(=O)O)C(=O)N[C@@H](Cc1c(F)c(F)c(F)c(F)c1F)C(=O)O)[C@H](C)O
	> 35	CC(=O)N[C@@H](Cc1ccccc1)C(=O)N[C@H](C(=O)N[C@@H](CC(C)C)C(=O)N[C@@H](CC(=O)O)C(=O)N[C@@H](C)C(=O)N[C@@H](CC(=O)O)C(=O)N[C@@H](Cc1ccccc1)C(=O)N[C@@H](C)C(=O)N[C@@H](C)C(=O)O)[C@H](C)O (Ac-F[aThr]LDADFAA-OH)
	15	CC(=O)N[C@@H](Cc1ccc(O)cc1)C(=O)N[C@H](C(=O)N[C@@H](CC(C)C)C(=O)N[C@@H](CC(=O)O)C(=O)N[C@@H](C)C(=O)N[C@@H](CC(=O)O)C(=O)N[C@@H](Cc1ccccc1)C(=O)O)[C@H](C)O
29	> 20	CC(=O)N[C@@H](Cc1ccccc1)C(=O)N[C@H](C(=O)N[C@@H](CC(C)C)C(=O)N[C@@H](CC(=O)O)C(=O)N[C@@H](C)C(=O)N[C@@H](CC(=O)O)C(=O)N[C@@H](Cc1c[nH]cn1)C(=O)O)[C@H](C)O
> 30		CC(=O)N[C@@H](Cc1ccccc1)C(=O)N[C@H](C(=O)N[C@@H](CC(C)C)C(=O)N[C@@H](CC(=O)O)C(=O)N[C@@H](C)C(=O)N[C@@H](CC(=O)O)C(=O)N[C@@H](Cc1ccccc1)C(N)=O)[C@H](C)O
> 30		CC(=O)N[C@H](C(=O)N[C@H](C(=O)N[C@@H](CC(C)C)C(=O)N[C@@H](CC(=O)O)C(=O)N[C@@H](C)C(=O)N[C@@H](CC(=O)O)C(=O)N[C@@H](Cc1ccccc1)C(=O)O)[C@H](C)O)C(C)C
4.7		CC(=O)N[C@@H](Cc1ccccc1)C(=O)N[C@H](C(=O)N[C@@H](CC(C)C)C(=O)N[C@@H](CC(=O)O)C(=O)N[C@@H](C)C(=O)N[C@@H](CC(=O)O)C(=O)N[C@@H](Cc1ccc(C)cc1)C(=O)O)[C@H](C)O
1		CCCC(=O)N[C@@H](Cc1ccccc1)C(=O)N[C@H](C(=O)N[C@@H](CC(C)C)C(=O)N[C@@H](CC(=O)O)C(=O)N[C@@H](C)C(=O)N[C@@H](CC(=O)O)C(=O)N[C@@H](Cc1ccccc1)C(=O)O)[C@H](C)O
12		CC(=O)N[C@@H](Cc1ccccc1)C(=O)N[C@H](C(=O)N[C@@H](CC(C)C)C(=O)N[C@@H](CC(=O)O)C(=O)N[C@@H](C)C(=O)N[C@@H](CC(=O)O)C(=O)N[C@@H](Cc1ccccc1Cl)C(=O)O)[C@H](C)O
2.4		CC(C)C[C@H](NC(=O)[C@@H](NC(=O)[C@H](Cc1ccccc1)NC=O)[C@H](C)O)C(=O)N[C@@H](CC(=O)O)C(=O)N[C@@H](C)C(=O)N[C@@H](CC(=O)O)C(=O)N[C@@H](Cc1ccccc1)C(=O)O
> 30		COc1ccccc1C[C@H](NC(=O)[C@H](CC(=O)O)NC(=O)[C@H](C)NC(=O)[C@H](CC(=O)O)NC(=O)[C@H](CC(C)C)NC(=O)[C@@H](NC(=O)[C@H](Cc1ccccc1)NC(C)=O)[C@H](C)O)C(=O)O
6.3		CC(=O)N[C@@H](Cc1ccccc1)C(=O)N[C@H](C(=O)N[C@@H](CC(C)C)C(=O)N[C@@H](CC(=O)O)C(=O)N[C@@H](C)C(=O)N[C@@H](CC(=O)O)C(=O)N[C@@H](Cc1cccc(O)c1)C(=O)O)[C@H](C)O
16		COc1ccc(C[C@H](NC(=O)[C@H](CC(=O)O)NC(=O)[C@H](C)NC(=O)[C@H](CC(=O)O)NC(=O)[C@H](CC(C)C)NC(=O)[C@@H](NC(=O)[C@H](Cc2ccccc2)NC(C)=O)[C@H](C)O)C(=O)O)cc1
8.2		COc1cccc(C[C@H](NC(=O)[C@H](CC(=O)O)NC(=O)[C@H](C)NC(=O)[C@H](CC(=O)O)NC(=O)[C@H](CC(C)C)NC(=O)[C@@H](NC(=O)[C@H](Cc2ccccc2)NC(C)=O)[C@H](C)O)C(=O)O)c1
24		CC(=O)N[C@@H](Cc1ccccc1)C(=O)N[C@H](C(=O)N[C@@H](CC(C)C)C(=O)N[C@@H](CC(=O)O)C(=O)N[C@@H](C)C(=O)N[C@@H](CC(=O)O)C(=O)N[C@@H](Cc1ccc(O)cc1)C(=O)O)[C@H](C)O

Relative Kd [1]	Relative Ki [2]	Structure (SMILES)
0.8		COc1ccc(CC(=O)N[C@@H](Cc2ccccc2)C(=O)N[C@H](C(=O)N[C@@H](CC(C)C)C(=O)N[C@@H](CC(=O)O)C(=O)N[C@@H](C)C(=O)N[C@@H](CC(=O)O)C(=O)N[C@@H](Cc2ccccc2)C(=O)O)[C@H](C)O)cc1
1.4		CC(C)C[C@H](NC(=O)[C@@H](NC(=O)[C@H](Cc1ccccc1)NC(=O)OCC1c2ccccc2-c2ccccc21)[C@H](C)O)C(=O)N[C@@H](CC(=O)O)C(=O)N[C@@H](C)C(=O)N[C@@H](CC(=O)O)C(=O)N[C@@H](Cc1ccccc1)C(=O)O
> 30		CC(=O)N[C@@H](CC(C)C)C(=O)N[C@H](C(=O)N[C@@H](CC(C)C)C(=O)N[C@@H](CC(=O)O)C(=O)N[C@@H](C)C(=O)N[C@@H](CC(=O)O)C(=O)N[C@@H](Cc1ccccc1)C(=O)O)[C@H](C)O (Ac-L[aThr]LDADF-OH)
	> 35	CC(=O)N[C@@H](Cc1ccccc1)C(=O)N[C@H](C(=O)N[C@@H](CC(C)C)C(=O)N[C@@H](CC(=O)O)C(=O)N[C@@H](C)C(=O)N[C@@H](CC(=O)O)C(=O)N[C@@H](CC(C)C)C(=O)O)[C@H](C)O (Ac-F[aThr]LDADL-OH)
1	1	CC(=O)N[C@@H](Cc1ccccc1)C(=O)N[C@H](C(=O)N[C@@H](CC(C)C)C(=O)N[C@@H](CC(=O)O)C(=O)N[C@@H](C)C(=O)N[C@@H](CC(=O)O)C(=O)N[C@@H](Cc1ccccc1)C(=O)O)[C@H](C)O
0.8		CC(C)C[C@H](NC(=O)[C@@H](NC(=O)[C@H](Cc1ccccc1)NC(=O)Cc1ccc([N+](=O)[O-])cc1)[C@H](C)O)C(=O)N[C@@H](CC(=O)O)C(=O)N[C@@H](C)C(=O)N[C@@H](CC(=O)O)C(=O)N[C@@H](Cc1ccccc1)C(=O)O
0.6		CC(C)C[C@H](NC(=O)[C@@H](NC(=O)[C@H](Cc1ccccc1)NC(=O)c1ccnc(-c2cc(C(=O)O)ccn2)c1)[C@H](C)O)C(=O)N[C@@H](CC(=O)O)C(=O)N[C@@H](C)C(=O)N[C@@H](CC(=O)O)C(=O)N[C@@H](Cc1ccccc1)C(=O)O
3.1	3.2	CC(=O)N[C@@H](Cc1ccccc1)C(=O)N[C@H](C(=O)N[C@@H](CC(C)C)C(=O)N[C@@H](CC(=O)O)C(=O)N[C@@H](C)C(=O)N[C@@H](CC(=O)O)C(=O)N[C@@H](Cc1ccc(Cl)cc1)C(=O)O)[C@H](C)O
8.6		CC(=O)N[C@@H](Cc1ccccc1)C(=O)N[C@H](C(=O)N[C@@H](CC(C)C)C(=O)N[C@@H](CC(=O)O)C(=O)N[C@@H](C)C(=O)N[C@@H](CC(=O)O)C(=O)N[C@H](Cc1ccccc1)C(=O)O)[C@H](C)O
6.3		CCC(=O)N[C@@H](Cc1ccccc1)C(=O)N[C@H](C(=O)N[C@@H](CC(C)C)C(=O)N[C@@H](CC(=O)O)C(=O)N[C@@H](C)C(=O)N[C@@H](CC(=O)O)C(=O)N[C@@H](Cc1ccccc1)C(=O)O)[C@H](C)O
6.6		CC(=O)N[C@H](C(=O)N[C@H](C(=O)N[C@@H](CC(C)C)C(=O)N[C@@H](CC(=O)O)C(=O)N[C@@H](C)C(=O)N[C@@H](CC(=O)O)C(=O)N[C@@H](Cc1ccccc1)C(=O)O)[C@H](C)O)c1ccccc1
10		CC(=O)N[C@@H](Cc1ccccc1)C(=O)N[C@H](C(=O)N[C@@H](CC(C)C)C(=O)N[C@@H](CC(=O)O)C(=O)N[C@@H](C)C(=O)N[C@@H](CC(=O)O)C(=O)N[C@@H](Cc1c[nH]c2ccccc12)C(=O)O)[C@H](C)O
0.8		CC(C)C[C@H](NC(=O)[C@@H](NC(=O)[C@H](Cc1ccccc1)NC(=O)Cc1ccccc1)[C@H](C)O)C(=O)N[C@@H](CC(=O)O)C(=O)N[C@@H](C)C(=O)N[C@@H](CC(=O)O)C(=O)N[C@@H](Cc1ccccc1)C(=O)O
24		CC(=O)N[C@@H](Cc1ccccc1)C(=O)N[C@H](C(=O)N[C@@H](CC(C)C)C(=O)N[C@@H](CC(=O)O)C(=O)N[C@@H](C)C(=O)N[C@@H](CC(=O)O)C(=O)N[C@H](C(=O)O)c1ccccc1)[C@H](C)O
23		CC(=O)N[C@@H](Cc1ccccc1)C(=O)N[C@H](C(=O)N[C@@H](CC(C)C)C(=O)N[C@@H](CC(=O)O)C(=O)N[C@@H](C)C(=O)N[C@@H](CC(=O)O)C(=O)N[C@@H](Cc1ccc(N)cc1)C(=O)O)[C@H](C)O
1.9		CC(C)C[C@H](NC(=O)[C@@H](NC(=O)[C@H](Cc1ccccc1)NC(=O)c1ccccc1)[C@H](C)O)C(=O)N[C@@H](CC(=O)O)C(=O)N[C@@H](C)C(=O)N[C@@H](CC(=O)O)C(=O)N[C@@H](Cc1ccccc1)C(=O)O
> 30		CC(=O)N[C@@H](C)C(=O)N[C@H](C(=O)N[C@@H](CC(C)C)C(=O)N[C@@H](CC(=O)O)C(=O)N[C@@H](C)C(=O)N[C@@H](CC(=O)O)C(=O)N[C@@H](Cc1ccccc1)C(=O)O)[C@H](C)O
2		CC(=O)N[C@@H](Cc1ccccc1)C(=O)N[C@H](C(=O)N[C@@H](CC(C)C)C(=O)N[C@@H](CC(=O)O)C(=O)N[C@@H](C)C(=O)N[C@@H](CC(=O)O)C(=O)N[C@@H](Cc1ccccc1F)C(=O)O)[C@H](C)O
